An excerpt weighted towards active compounds, which were near 2.9% of everything screened.
MEKK3 PB1 HTS – modulators of MEKK3-MEK5 PB1 binding, primary screen, biochemical, wildtype MEKK3, multiplex bead flow cytometry, Alexa488-MEK5; Mitogen-activated protein kinase kinase kinase 3 (Homo sapiens), Q99759; bead-based flow cytometry, Alexa488-MEK5 binding to MEKK3; actives lie on both sides; 0 = blocked by unlabeled MEK5, 100 = vehicle; binding response (% of control), % at 10 µM; 290,000 compounds, 1.4% hits;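 active = binding response more than 3 SD above or below the average of its plate-row segment, actives on both sides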;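 note: Alexa488 bead fluorescence after subtracting the streptavidin-only scavenger bead signal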
ATG4B inh – ATG4B protease inhibitors, primary screen, biochemical, fluorescence, uHTS; ATG4B cleavage of LC3-PLA2, NBD-HPC fluorescence, 1 h; 340,000 compounds, 0.51% hits; AID 504462, 2011; Cysteine protease ATG4B (Homo sapiens), Q9Y4P1; inhibition, % at 8.33 µM; in the data active = inhibition above about 40%
Target sequence (Q9Y4P1 whole entry, looked up): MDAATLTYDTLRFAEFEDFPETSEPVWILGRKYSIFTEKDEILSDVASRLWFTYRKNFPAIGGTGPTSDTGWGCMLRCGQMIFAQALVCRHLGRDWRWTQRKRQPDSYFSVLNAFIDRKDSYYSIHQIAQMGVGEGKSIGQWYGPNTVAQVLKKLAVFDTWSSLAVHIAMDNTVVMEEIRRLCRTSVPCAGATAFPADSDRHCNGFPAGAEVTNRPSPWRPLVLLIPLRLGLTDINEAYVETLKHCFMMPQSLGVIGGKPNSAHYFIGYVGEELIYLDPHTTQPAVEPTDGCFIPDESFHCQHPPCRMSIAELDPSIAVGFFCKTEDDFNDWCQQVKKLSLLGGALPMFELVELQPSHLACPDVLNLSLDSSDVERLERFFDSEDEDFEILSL
MEKK2 WT-MEK5 – modulators of MEK5 binding to wildtype MEKK2, primary screen, biochemical, multiplex bead flow cytometry, Alexa488-MEK5. Alexa488-MEK5 binding to MEKK2 WT; actives lie on both sides. 290,000 compounds, 1.1% hits. binding response (% of control), % at 10 µM; in the data active = binding response below about 67% or above about 130%
Dynein transport – inhibitors of GR-EGFP nuclear translocation, primary screen, dynein cargo transport inhibitor project, imaging, high-content, 3617.4 mouse cells. test concentration mostly 20 µM; stimulated with dexamethasone, 1 µM; active compounds read low. z-score, hits read low. 220,000 compounds, 0.47% hits;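 active = plate z-score of nuclear minus cytoplasmic receptor signal below a set negative limit, without overly bright fluorescence or cell loss, cut at about -3.5 in these data, passing the limit was not always enough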;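 note: z-score of nuclear minus cytoplasmic ring GR-EGFP intensity difference per well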
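Also added – dexamethasone, 1.0 µM final · Buffer or medium – tet-free, stripped-serum medium · Schedule – induction 48 h, compound 1 h, agonist 30 min · Detection – formaldehyde fixation, Hoechst nuclear stain, 10x automated fluorescence imaging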
MEKK2 mut-MEK5 – MEK5 binding signal on mutant MEKK2 PB1, primary screen, biochemical, multiplex bead flow cytometry, Alexa488-MEK5; percent response, % at 10 µM; Alexa488-MEK5 binding to MEKK2 mutant; 290,000 compounds, 0.35% hits; in the data active = percent response above about 24%, passing the limit was not always enough
Beta2AR agonist – beta2AR agonists driving receptor internalization, primary screen, cell-based, FAP fluorogen, flow cytometry. AID 504454, 2011. Beta-2 adrenergic receptor (Homo sapiens), P07550. 340,000 compounds, 0.43% hits. response, % (no concentration beside the values). Am2.2-beta2AR cells;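 active = response above a set limit, near 3 SD of response in nonfluorescent compounds, cut at about 42% in these data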
MEKK2wt confirm – modulators of MEK5 binding to wildtype MEKK2, confirmation, biochemical, single concentration, multiplex bead flow cytometry. shares compounds with MEKK3 PB1 HTS. Alexa488-MEK5 binding to MEKK2 WT; actives lie on both sides. binding response (% of control), % at 10 µM. 5,900 compounds, 2.4% hits. AID 1892, 2009; in the data active = binding response below about 16% or above about 210%; inactive = in between
MEKK2mut confirm – mutant MEKK2 PB1-MEK5 binding signal retest – biochemical, single concentration, multiplex bead flow cytometry, confirmation. shares compounds with MEKK3 PB1 HTS. Alexa488-MEK5 binding to MEKK2 mutant. percent response, % at 10 µM. 5,900 compounds, 2% hits. AID 1893, 2009; in the data active = percent response mostly above about 71%, no sharp cut-off; inactive = mostly below about 38%;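 note: higher means compound restores mutant binding toward wildtype level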
MEKK3-MEK5 inh – MEKK3 wild-type PB1 binding to MEK5, inhibitors, confirmation, biochemical, bead multiplex flow cytometry, single concentration, wildtype. shares compounds with MEKK3 PB1 HTS. Alexa488-MEK5 binding to MEKK3; active compounds read low. binding response (% of control), % at 10 µM. 5,900 compounds, 1.8% hits. AID 1894, 2009;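 active = binding response below 72% of control, or above a set upper limit, though filed actives all read lower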;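 note: lower values mean stronger disruption of MEK5 binding to MEKK3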
Large screens that a line does not name were inactive (follow-up assays come after a bar, where shown); [ ] = dose if it differs, or a comment.

CCO[C@@H]1OC(C(=O)NC2CC2)=C[C@H](c2c[nH]c3ccccc23)[C@H]1CCCO	MEKK3 PB1 HTS 82[inhibitor] | MEKK2wt confirm inactive | MEKK2mut confirm inactive | MEKK3-MEK5 inh inactive
COc1ccccc1NC(=O)CSc1nc(=O)n2cc(C)ccc2n1	none (no result: MEKK3 PB1 HTS, MEKK2 WT-MEK5, Dynein transport, MEKK2 mut-MEK5)
Cc1cnc(C(=O)Nc2nccs2)cn1	MEKK3 PB1 HTS 2.0[inhibitor], MEKK2 WT-MEK5 2.0[inhibitor] | MEKK2wt confirm inactive | MEKK2mut confirm inactive | MEKK3-MEK5 inh inactive
CCCNCC1C(Oc2ccc(Cl)cc2Cl)C(=O)N1c1cccc(C)c1C (stereo unspecified)	MEKK3 PB1 HTS 136 | MEKK2wt confirm inactive | MEKK2mut confirm inactive | MEKK3-MEK5 inh inactive
CCN(CC)c1ccc(CNc2ccc3c(c2)ncn3C(C)(C)C)cc1	MEKK2 WT-MEK5 135 (no result: Dynein transport) | MEKK2wt confirm inactive | MEKK2mut confirm inactive | MEKK3-MEK5 inh inactive
Cc1ccc(S(=O)(=O)NNc2nnc(C)c(=O)[nH]2)cc1	MEKK3 PB1 HTS 135.0 | MEKK2wt confirm inactive | MEKK2mut confirm inactive | MEKK3-MEK5 inh inactive
CC(C)NCC(O)Cn1c2c(c3ccccc31)CCc1c-2cnn1-c1ccccc1 (stereo unspecified)	MEKK2 WT-MEK5 176, MEKK2 mut-MEK5 30 | MEKK2wt confirm inactive | MEKK2mut confirm inactive | MEKK3-MEK5 inh inactive
COc1ccc(N2CCN(c3cc(C)c4cccc(C)c4n3)CC2)cc1	MEKK3 PB1 HTS 67.0[inhibitor] | MEKK2wt confirm inactive | MEKK2mut confirm inactive | MEKK3-MEK5 inh inactive
CCOCCCNC(=O)c1cc2c(-c3ccc(Cl)cc3)nn(C)c2s1	none
COc1nc(-c2ccccc2)ccc1-c1noc(COc2ccccc2)n1	MEKK3 PB1 HTS 132 | MEKK2wt confirm inactive | MEKK2mut confirm inactive | MEKK3-MEK5 inh inactive
COc1ccc(CN(C)CC(=O)Nc2cccc(S(N)(=O)=O)c2)c(OC)c1OC	none
Cc1ccc(C#N)c(SCc2ccccc2F)n1	MEKK3 PB1 HTS 49[inhibitor] | MEKK2wt confirm inactive | MEKK2mut confirm inactive | MEKK3-MEK5 inh inactive
Cc1cccc(Nc2nnc(SCC(=O)N(C)C3CCS(=O)(=O)C3)s2)c1C (stereo unspecified)	none
CC(C)(C)NC(=O)CN(C(=O)CNC(=O)c1cccs1)c1ccc2c(c1)OCCO2	MEKK3 PB1 HTS inconclusive, MEKK2 WT-MEK5 inconclusive
O=C(CCC(=O)Nc1ccccc1Cl)NNC(=O)NC1CCCCC1	none (no result: Dynein transport)
CCN(CC)c1ccc(C=Nc2ccc(C#N)cc2)c(O)c1	MEKK2 WT-MEK5 67[inhibitor] | MEKK2wt confirm inactive | MEKK2mut confirm inactive | MEKK3-MEK5 inh inactive
Cc1ccc(NC(=O)C(c2ccccc2)N2CCN(CC(=O)NC3CC3)CC2)cc1 (stereo unspecified)	none (no result: MEKK3 PB1 HTS, MEKK2 WT-MEK5, Dynein transport, MEKK2 mut-MEK5)
O=C(Nc1ccc(Br)c(C(F)(F)F)c1)c1ccc(C(F)(F)F)cc1	MEKK2 WT-MEK5 139 | MEKK2wt confirm inactive | MEKK2mut confirm inactive | MEKK3-MEK5 inh inactive
O=c1c(N2CCOCC2)c(N2CCOCC2)c1=O	MEKK3 PB1 HTS 42[inhibitor] | MEKK2wt confirm inactive | MEKK2mut confirm inactive | MEKK3-MEK5 inh inactive
CC(C)(C)c1cc(NC(=O)CCl)n(-c2ccccc2)n1	none
Cc1cccc(N2CC(C(=O)O)CC2=O)c1C (stereo unspecified)	none
O=C(NCCCN1CCCC1=O)c1cc2nc(-c3ccco3)cc(C(F)(F)F)n2n1	none (no result: Dynein transport)
COc1ccccc1N(C)S(=O)(=O)c1ccc(C(=O)Nc2cccc(Br)c2)cc1	none (no result: MEKK3 PB1 HTS, MEKK2 WT-MEK5, Dynein transport, MEKK2 mut-MEK5)
COC(=O)/C(=C\c1cc(OC)c(OC)c(OC)c1)c1nc2ccccc2[nH]1	none
CN(Cc1ccccc1)C(=O)c1ccc(NC(=O)Cc2ccc(NC(=O)C3CCN(C(=O)c4ccccc4)CC3)cc2)cc1	none (no result: MEKK3 PB1 HTS, MEKK2 WT-MEK5, Dynein transport, MEKK2 mut-MEK5)
Cc1ccc(NC(=O)COC(=O)C2(c3ccc(Cl)cc3)CCCC2)cc1	MEKK3 PB1 HTS 153.0 | MEKK2wt confirm inactive | MEKK2mut confirm inactive | MEKK3-MEK5 inh inactive
N#C/C(=C\c1ccc(N2CCOCC2)cc1)c1ccccc1	MEKK3 PB1 HTS 137 | MEKK2wt confirm inactive | MEKK2mut confirm inactive | MEKK3-MEK5 inh inactive
CN(C(=S)Nc1ccc(SC(F)F)cc1)c1ccc(O)cc1	MEKK3 PB1 HTS 133.0 | MEKK2wt confirm inactive | MEKK2mut confirm inactive | MEKK3-MEK5 inh inactive
O=C(CNC1C(=O)Nc2ccccc21)Sc1ccccc1 (stereo unspecified)	MEKK3 PB1 HTS 2.0[inhibitor], MEKK2 WT-MEK5 3.0[inhibitor] | MEKK2wt confirm inactive | MEKK2mut confirm inactive | MEKK3-MEK5 inh inactive
O=C(Nc1nnc(-c2ccccc2Cl)o1)c1cc2cc([N+](=O)[O-])ccc2s1	none (no result: ATG4B inh, Beta2AR agonist)
N#Cc1cccc(Oc2ccc(-c3cnc4ccccc4n3)cc2)c1C#N	MEKK3 PB1 HTS 130 | MEKK2wt confirm inactive | MEKK2mut confirm inactive | MEKK3-MEK5 inh inactive
CCOC(=O)c1c(NC(=O)CN2CCOCC2)sc2c1CC(C)(C)OC2	MEKK3 PB1 HTS 3.0[inhibitor], MEKK2 WT-MEK5 4.0[inhibitor] | MEKK2wt confirm inactive | MEKK2mut confirm inactive | MEKK3-MEK5 inh inactive
Clc1ccc(SCCn2ccnc2)cc1	MEKK3 PB1 HTS 70[inhibitor] | MEKK2wt confirm inactive | MEKK2mut confirm inactive | MEKK3-MEK5 inh inactive
COc1ccc(C(=O)CCN2CCc3cc(OC)c(OC)cc3C2)cc1	MEKK3 PB1 HTS 1.0[inhibitor], MEKK2 WT-MEK5 1.0[inhibitor] | MEKK2wt confirm inactive | MEKK2mut confirm inactive | MEKK3-MEK5 inh inactive
CCn1cc(C(=O)O)c(=O)c2cc(F)c(N3CCN(C(=S)NC(=O)c4ccc(Br)cc4)CC3)cc21	MEKK3 PB1 HTS 59[inhibitor], MEKK2 mut-MEK5 54 | MEKK2wt confirm -1.0[inhibitor] | MEKK2mut confirm inactive | MEKK3-MEK5 inh inactive
CC(C)[C@H](NC(=O)c1ccccc1)C(=O)OCC(=O)c1c(N)n(C)c(=O)n(C)c1=O	none (no result: MEKK3 PB1 HTS, MEKK2 WT-MEK5, Dynein transport, MEKK2 mut-MEK5)

From PubChem BioAssay
